From ChEMBL document CHEMBL4689842, “EUbOPEN Chemogenomics Library wave 1” (2021)

System: HEK-293T
Test: Multiplex assay against HEK293T;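 on Population Tubulin-Different-Phenotype (%): share of the cells with healthy nuclei that show this phenotype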
Assay type: toxicity, cell-based
Settings: human
Summary of the method: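 Values for tubulin, mitochondrial-mass and membrane-permeability phenotypes are per cents of cells with healthy nuclei. These cells were identified by CellPathfinder machine-learning gating of live cells that had been stained at seeding with Hoechst33342, BioTracker Green Microtubule Cytoskeleton Dye, MitoTracker Red and Annexin V Alexa Fluor 680 and imaged on a CQ1 microscope at 37°C and 5% CO2 after compound addition. The gating first set Hoechst high-intensity objects apart from normal cells, then split normal cells into healthy, pyknosed or fragmented nuclei, and pyknosed cells into mitotic or apoptotic.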

[1] = 12 h, 1 µM, compound concentration 1 uM, replicate 1
[2] = 12 h, 1 µM, compound concentration 1 uM, replicate 2
[3] = 12 h, 10 µM, compound concentration 10 uM, replicate 1
[4] = 12 h, 10 µM, compound concentration 10 uM, replicate 2
[5] = 24 h, 1 µM, compound concentration 1 uM, replicate 1
[6] = 24 h, 1 µM, compound concentration 1 uM, replicate 2
[7] = 24 h, 10 µM, compound concentration 10 uM, replicate 1
[8] = 24 h, 10 µM, compound concentration 10 uM, replicate 2
[9] = 48 h, 1 µM, compound concentration 1 uM, replicate 1
[10] = 48 h, 1 µM, compound concentration 1 uM, replicate 2
[11] = 48 h, 10 µM, compound concentration 10 uM, replicate 1
[12] = 48 h, 10 µM, compound concentration 10 uM, replicate 2

## CCCn1c(=O)c2[nH]c(C34CC5CC(CC3C5)C4)nc2n(CCC)c1=O [ROLOFYLLINE]
[1]
  Population Apoptotic (%): 63%
  Population Fragmented Nuclei (%): 14%
  Population Healthy Nuclei (%): 30%
  Population Hoechst High Intensity Objects (%): 15%
  Population Membrane Permeable-Phenotype (%): 3%
  Population Mitochondria Different-Phenotype (%): 84%
  Population Mitotic Cells (%): 36%
  Population Normal (%): 84%
  Population Pyknosed Nuclei (%): 55%
  Population Tubulin-Different-Phenotype (%): 70%
  Total Cell Count: 200
[2]
  Population Apoptotic (%): 12%
  Population Fragmented Nuclei (%): 6%
  Population Healthy Nuclei (%): 43%
  Population Hoechst High Intensity Objects (%): 4%
  Population Membrane Permeable-Phenotype (%): 10%
  Population Mitochondria Different-Phenotype (%): 18%
  Population Mitotic Cells (%): 87%
  Population Normal (%): 95%
  Population Pyknosed Nuclei (%): 50%
  Population Tubulin-Different-Phenotype (%): 15%
  Total Cell Count: 185
[3]
  Population Apoptotic (%): 78%
  Population Fragmented Nuclei (%): 12%
  Population Healthy Nuclei (%): 28%
  Population Hoechst High Intensity Objects (%): 15%
  Population Membrane Permeable-Phenotype (%): 1%
  Population Mitochondria Different-Phenotype (%): 96%
  Population Mitotic Cells (%): 21%
  Population Normal (%): 84%
  Population Pyknosed Nuclei (%): 59%
  Population Tubulin-Different-Phenotype (%): 80%
  Total Cell Count: 256
[4]
  Population Apoptotic (%): 41%
  Population Fragmented Nuclei (%): 5%
  Population Healthy Nuclei (%): 24%
  Population Hoechst High Intensity Objects (%): 9%
  Population Membrane Permeable-Phenotype (%): 12%
  Population Mitochondria Different-Phenotype (%): 84%
  Population Mitotic Cells (%): 58%
  Population Normal (%): 90%
  Population Pyknosed Nuclei (%): 69%
  Population Tubulin-Different-Phenotype (%): 87%
  Total Cell Count: 143
[5]
  Population Apoptotic (%): 50%
  Population Fragmented Nuclei (%): 14%
  Population Healthy Nuclei (%): 32%
  Population Hoechst High Intensity Objects (%): 22%
  Population Membrane Permeable-Phenotype (%): 1%
  Population Mitochondria Different-Phenotype (%): 77%
  Population Mitotic Cells (%): 49%
  Population Normal (%): 77%
  Population Pyknosed Nuclei (%): 53%
  Population Tubulin-Different-Phenotype (%): 83%
  Total Cell Count: 212
[6]
  Population Apoptotic (%): 15%
  Population Fragmented Nuclei (%): 4%
  Population Healthy Nuclei (%): 59%
  Population Hoechst High Intensity Objects (%): 3%
  Population Membrane Permeable-Phenotype (%): 11%
  Population Mitochondria Different-Phenotype (%): 17%
  Population Mitotic Cells (%): 85%
  Population Normal (%): 96%
  Population Pyknosed Nuclei (%): 36%
  Population Tubulin-Different-Phenotype (%): 38%
  Total Cell Count: 228
[7]
  Population Apoptotic (%): 77%
  Population Fragmented Nuclei (%): 13%
  Population Healthy Nuclei (%): 31%
  Population Hoechst High Intensity Objects (%): 14%
  Population Membrane Permeable-Phenotype (%): 2%
  Population Mitochondria Different-Phenotype (%): 97%
  Population Mitotic Cells (%): 22%
  Population Normal (%): 85%
  Population Pyknosed Nuclei (%): 54%
  Population Tubulin-Different-Phenotype (%): 71%
  Total Cell Count: 255
[8]
  Population Apoptotic (%): 40%
  Population Fragmented Nuclei (%): 7%
  Population Healthy Nuclei (%): 38%
  Population Hoechst High Intensity Objects (%): 7%
  Population Membrane Permeable-Phenotype (%): 22%
  Population Mitochondria Different-Phenotype (%): 75%
  Population Mitotic Cells (%): 60%
  Population Normal (%): 92%
  Population Pyknosed Nuclei (%): 53%
  Population Tubulin-Different-Phenotype (%): 87%
  Total Cell Count: 150
[9]
  Population Apoptotic (%): 50%
  Population Fragmented Nuclei (%): 20%
  Population Healthy Nuclei (%): 27%
  Population Hoechst High Intensity Objects (%): 23%
  Population Membrane Permeable-Phenotype (%): 4%
  Population Mitochondria Different-Phenotype (%): 61%
  Population Mitotic Cells (%): 49%
  Population Normal (%): 76%
  Population Pyknosed Nuclei (%): 52%
  Population Tubulin-Different-Phenotype (%): 70%
  Total Cell Count: 227
[10]
  Population Apoptotic (%): 8%
  Population Fragmented Nuclei (%): 6%
  Population Healthy Nuclei (%): 78%
  Population Hoechst High Intensity Objects (%): 4%
  Population Membrane Permeable-Phenotype (%): 14%
  Population Mitochondria Different-Phenotype (%): 7%
  Population Mitotic Cells (%): 91%
  Population Normal (%): 95%
  Population Pyknosed Nuclei (%): 15%
  Population Tubulin-Different-Phenotype (%): 30%
  Total Cell Count: 417
[11]
  Population Apoptotic (%): 64%
  Population Fragmented Nuclei (%): 18%
  Population Healthy Nuclei (%): 31%
  Population Hoechst High Intensity Objects (%): 12%
  Population Membrane Permeable-Phenotype (%): 4%
  Population Mitochondria Different-Phenotype (%): 98%
  Population Mitotic Cells (%): 35%
  Population Normal (%): 87%
  Population Pyknosed Nuclei (%): 50%
  Population Tubulin-Different-Phenotype (%): 87%
  Total Cell Count: 257
[12]
  Population Apoptotic (%): 67%
  Population Fragmented Nuclei (%): 11%
  Population Healthy Nuclei (%): 55%
  Population Hoechst High Intensity Objects (%): 7%
  Population Membrane Permeable-Phenotype (%): 16%
  Population Mitochondria Different-Phenotype (%): 62%
  Population Mitotic Cells (%): 32%
  Population Normal (%): 92%
  Population Pyknosed Nuclei (%): 32%
  Population Tubulin-Different-Phenotype (%): 86%
  Total Cell Count: 185
